Screening results as filed in PubChem BioAssay.
RBBP9 inhibitor – inhibitors of human serine hydrolase RBBP9; O75884; 220,000 tested, 0.2% active; AID 1515; recombinant RBBP9, FP-Rh probe fluorescence polarization; inhibition, % at 7.94 µM;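 active means inhibition above the campaign mean of all tested compounds plus 3 SD, cut at about 14% in these data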;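 further: plate controls were DMSO wells with RBBP9 for no effect and wells lacking RBBP9 protein for full effect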
Target sequence (O75884 whole entry, looked up): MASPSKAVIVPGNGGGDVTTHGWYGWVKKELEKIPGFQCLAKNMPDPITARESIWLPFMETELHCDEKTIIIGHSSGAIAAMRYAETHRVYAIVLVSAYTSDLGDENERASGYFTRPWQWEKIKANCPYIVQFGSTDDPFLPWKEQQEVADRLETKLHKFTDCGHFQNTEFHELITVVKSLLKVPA
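System: RBBP9 protein / Quantity: 2.5 µM RBBP9 dispensing solution, before mixing / Also added: Serine-hydrolase probe FP-Rh, 375 nM pre-mixing / Dosing: 7.94 µM single dose, 0.794% DMSO / Timing: enzyme-compound preincubation 30 min, then probe labeling 45 min, 25 °C / Signal: FP readout at 525/598 nm / Controls: DMSO-treated enzyme wells and wells lacking RBBP9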
TbHK1 inh – T. brucei hexokinase 1 inhibition | 220,000 tested, 0.11% active | inhibition, % at 10 µM | AID 1430 | recombinant TbHK1, G6PDH-coupled NADH A340;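 active means inhibition of 50% or more in the single-dose primary screen; inactive means inhibition below 50%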
PfM18AAP inh – blocks P. falciparum M18 aspartyl aminopeptidase. inhibition, % at 7.35 µM. 290,000 tested, 1.2% active. recombinant PfM18AAP, H-Glu-NHMec fluorogenic cleavage. AID 1822;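 active means inhibition above the campaign mean inhibition over all tested compounds plus 3 SD, cut at about 28% in these data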;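 further: 0% = plate median of test compound wells and 100% = 2 mM ZnCl2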
TNF death inh – TNF-alpha cell death inhibition in Jurkat FADD-/- cells; Jurkat FADD-/- TNF necroptosis rescue, ATP luminescence, 24 h; 0 = TNF only, 100 = no-TNF cells; activation (protection from cell death), % at 10 µM; 220,000 tested, 0.068% active; AID 463075;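 active means activation, meaning protection from cell death, of at least 50% relative to plate controls; inactive means activation below 50%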;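 further: necroptosis triggered by 40 ng/mL TNF-alpha added together with compound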
L929 necroptosis – blocks zVAD induced death of L929 cells; L929 zVAD necroptosis rescue, ATP luminescence, 24 h; with zVAD 60 µM; viability rescue, % at 10 µM; 220,000 tested, 0.38% active; AID 1377;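 active means activation, scaled between plate controls, above about 75%, limit read from the data; inactive means activation under that limit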;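 further: 0% = zVAD with DMSO and 100% = DMSO alone without zVAD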
Hep lipid drop – modulators of hepatic lipid droplet formation; AID 1656; 240,000 tested, 0.4% active; inhibition, % at 6.5 µM; AML12 mouse hepatocytes, oleate lipid droplets, BODIPY imaging;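 active means lipid droplet intensity inhibited by at least 50%, with more than 500 cells counted; inconclusive means wells with under 300 cells, treated as cytotoxic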
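Assay system: AML12 mouse liver cells | Compound dosing: One dose, 6.5 µM compound | Read-out basis: Droplet intensity reduction, % inhibition | Measured by: Fluorescence imaging, 20x objective, two fields per well | Schedule: Overnight treatment with compound plus oleate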
zVAD necrop conf – confirmed blocker of zVAD induced death in L929 cells; shares compounds with L929 necroptosis; L929 zVAD-induced necroptosis rescue, ATP luminescence, 24 h; activation (protection from necroptosis), % at 10 µM; 760 tested, 16% active; AID 463117;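 active means mean protection from necroptosis of at least 50% over duplicate tests; inactive means mean protection below 50%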;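 further: 0% = cells with zVAD alone and 100% = vehicle cells without zVAD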
* = called active by the depositor; ? = inconclusive; . = no result shown. The list is not random: actives were taken first. Their share in the collection is about 2%.

SMILES	RBBP9 inhibitor	TbHK1 inh	PfM18AAP inh	TNF death inh	L929 necroptosis	Hep lipid drop	zVAD necrop conf
O=C(Nc1ccc(NC(=S)NC(=O)C(c2ccccc2)c2ccccc2)cc1)c1ccccc1	-46.2	-22.4	-0.2	-8.8	77.8*	.	37.9
O=C(NCCCn1ccnc1)c1cc(-c2cccs2)on1	-1.4	3.6	10.7	-8.7	76.0*	.	4.1
O=c1oc2ccccc2n1CSC1=NCCS1	4.9	12.1	-0.1	61.0*	100.9*	.	1.3
CC1CN=C(NC(=O)c2cccc([N+](=O)[O-])c2)S1 (stereo unspecified)	.	.	-9.3	.	.	12.4	.
CCOC(=O)c1sc(N(Cc2ccccc2)C(=O)CCl)nc1C	.	.	21.6	.	.	-65.2	.
O=[N+]([O-])c1ncn(Cc2c(Cl)cccc2Cl)n1	-5.9	0.0	0.6	96.2*	94.1*	-0.1	3.5
COc1ccc(OCCC(=O)Nc2ccc(S(N)(=O)=O)cc2)cc1	.	.	2.8	.	.	-16.6	.
COc1ccc(NC(=O)Nc2ccc(Br)cn2)cc1	-6.5	2.3	-9.0	8.6	79.3*	12.5	9.8
COC(=O)Nc1sc2c(c1C(=O)NC1CC1)CCCCCC2	-1.2	-4.5	-5.2	-0.5	0.9	16.6	.
COc1ccc2nc(NC(=O)C3CCN(S(=O)(=O)c4cccs4)CC3)sc2c1	-7.0	-4.8	3.2	-0.3	78.6*	6.6	30.6
CCOC(=O)c1ccc(NC(=O)CSc2nc3c(c(=O)n2C)SC(C)C3)cc1 (stereo unspecified)	-7.5	-15.9	9.6	-4.0	-0.7	.	.
COc1ccc([N+](=O)[O-])cc1NC(=O)c1ccco1	-10.3	-12.2	-1.5	-0.3	9.8	12.7	.
CC(C)(C)C1CCc2nc(NC(=O)Cc3cn4ccsc4n3)sc2C1 (stereo unspecified)	-12.0	2.7	4.5	3.6	76.1*	2.8	23.3
Brc1ccc(/C=N/Nc2ccccn2)cc1	-14.5	-23.7	3.0	15.5	77.9*	2.8	3.8
O=C(Nc1ccc(Cl)cc1)Nc1cnccn1	-11.0	-4.9	-2.5	0.1	76.3*	-1.3	6.5
C#CC(CO)N(CCN(Cc1ccccc1)C(C#C)CO)Cc1ccccc1 (stereo unspecified)	2.0	-14.7	-9.4	1.0	0.1	-33.6	.
COc1ccc(CCNC(=O)c2c(O)c3ccccc3[nH]c2=O)cc1OC	.	.	-10.8	.	.	-4.7	.
COc1cccc(NC(=O)Nc2cc(Cl)ccc2C)c1	-19.7	-0.8	0.8	1.6	76.8*	-20.8	0.2
CCc1ccc(/C=C2/Sc3ccccc3N(CC(=O)NCCCOC)C2=O)cc1	2.8	-7.8	10.4	1.2	-0.6	-11.5	.
Cc1nc(-c2ccc(Cl)cc2)sc1C1(C)CC(c2cccc(F)c2)=NO1 (stereo unspecified)	.	-10.3	.	1.5	0.4	-7.3	.
COc1ccc(/C=N/Nc2ccccn2)cc1O	3.2	-73.2	9.3	59.5*	89.6*	5.2	64.5*
O=C(Nc1ccccc1)c1cc([N+](=O)[O-])ccc1Cl	.	2.8	.	1.8	0.4	14.6	.
Cc1[nH]n(-c2ccccc2)c(=S)c1C=Nc1cccc([N+](=O)[O-])c1	-9.5	-3.3	49.9*	-2.3	0.1	.	.
CCC(=O)n1nc(-c2ccc(OC)cc2)nc1NCc1cccs1	-2.0	-3.1	-0.5	1.9	76.1*	2.3	0.4
Cc1ccc(/C=C/C(=O)O)cc1S(=O)(=O)N1CCCCC1	-6.6	-10.8	1.0	-0.2	0.1	-9.2	.
O=C(Cn1cnc([N+](=O)[O-])n1)c1ccccc1	.	.	0.3	.	.	-6.9	.
CCOc1ccc(/C=N/Nc2ccccn2)cc1	-10.1	-36.5	5.6	12.3	77.6*	14.9	3.9
CCOCCCNC(=S)Nc1ccc(S(N)(=O)=O)cc1	1.1	-1.2	21.5	1.1	0.7	12.6	.
